Assay [1] concerns HL-60. As to the kind of experiment: Induction of apoptosis in human HL60 cells assessed as caspase 3/7 activation at 10 uM relative to control. Type of assay: functional. The procedure, abridged:
(§1)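 Apoptosis read in HL60 human leukemia cells as caspase 3/7 activity, using DEVD-AMC as substrate. Reported as the optimal compound concentration with fold activation.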

For assay [2], the system named is KB. The assay can be described thus: Cytotoxicity against human KB cells after 72 hrs by MTS assay. The assay is classed as functional, cell-based.
Assay [3] is described as follows: Inhibition of tubulin assembly. The procedure, abridged:
(§2)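 Tubulin assembly inhibition run by the Zavala and Guenard method. Reported as percent inhibition at 6.6 x 10^-5 M, or as IC50 for selected compounds.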

The nature of assay [4]: Ratio of IC50 for drug to deoxypodophyllotoxin for tubulin assembly. In a few lines: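 Inhibition of tubulin assembly was run by the Zavala and Guénard method. Compounds were screened at 6.6 × 10^-5 M, and an IC50 was determined only for the most antiproliferative ones. The value is that IC50 divided by the IC50 of deoxypodophyllotoxin, the reference.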
The subject of assay [5] is HL-60. The assay can be described thus: Induction of apoptosis in human HL60 cells assessed as caspase 3/7 activation at 1 uM relative to control. The assay is classed as functional. The procedure, abridged: as §1
The subject of assay [6] is KB. As to the kind of experiment: Cytotoxicity against human KB cells at 1 uM after 72 hrs by MTS assay. The assay is classed as functional. A general note: Tetrazolium dyes change colour on reduction, which living cells bring about.
In assay [7] the test system is HL-60. As to the kind of experiment: Induction of apoptosis in human HL60 cells assessed as caspase 3/7 activation at 0.1 uM relative to control. Type of assay: functional. The procedure, abridged: as §1
Assay [8] has as its system HL-60. As to the kind of experiment: Induction of apoptosis in human HL60 cells assessed as caspase 3/7 activation at 100 uM relative to control. Type of assay: functional. The procedure, abridged:
as §1

The nature of assay [9]: Inhibition of tubulin assembly at 66 uM. The procedure, abridged:
as §2

The results in this text go back to ChEMBL document CHEMBL1136957, “Semisynthesis and antiproliferative evaluation of a series of 3'-aminoflavones” (Bioorg Med Chem Lett, 2009).

Activity calls are given as the source filed them. The rule behind the calls is not given here.

Take `COc1ccc(-c2cc(=O)c3c(O)c(OC)c(OC)c(OC)c3o2)cc1O`: the “fold change (FC)” value in the assay on HL-60 [1] is recorded as 5.2; with HL-60 [5], 3.8. Moreover, the IC50 came out at 80 nM in the assay on KB [2] and 86000 nM in assay [3]. Moreover, in assay [4], the Ratio IC50 stood at 27.
For `COc1ccc(-c2oc3c(OC)c(OC)c(OC)c(O)c3c(=O)c2OC)cc1O`, the IC50 was determined as 20 nM in the assay on KB [2] and 10000 nM in assay [3]. Also, at 1 µM the inhibition in the assay on KB [6] was 92%. In the assay on HL-60 [7], the “fold change (FC)” value was 5.7. Moreover, in assay [4], the Ratio IC50 amounted to 3.
For the molecule `COc1ccc(-c2cc(=O)c3c(O)cc(O)cc3o2)cc1N`, the inhibition at 1 µM in the assay on KB [6] was 7%. The “fold change (FC)” value in the assay with HL-60 [8] is listed as 4.
In turn, `COc1ccc(-c2oc3c(OC)c(OC)c(OC)c(O)c3c(=O)c2Cl)cc1N` came in with an IC50 in the assay with KB [2] of 140 nM. The inhibition at 1 µM with KB [6] stood at 86%. In [9], this molecule had an inhibition of 15%. Moreover, the “fold change (FC)” value in the assay on HL-60 [5] is 4.5.
Molecule `COc1ccc(-c2oc3c(OC)c(OC)c(OC)c(O)c3c(=O)c2Br)cc1N` showed an inhibition at 1 µM with KB [6] of 55%. For the same molecule, in the assay with HL-60 [5], the “fold change (FC)” value worked out at 3.6.
For `COc1ccc(-c2cc(=O)c3c(OC)c(OC)c(OC)c(OC)c3o2)cc1[N+](=O)[O-]`, in the assay with KB [6], 1 µM produced 3% inhibition.
In the assay on KB [6], `COc1ccc(-c2cc(=O)c3c(OC)c(OC)c(OC)c(OC)c3o2)cc1N` gave an inhibition at 1 µM of 6%. Further, the “fold change (FC)” value in the assay on HL-60 [8] is “inactive”.
In the assay with KB [2], `COc1ccc(-c2cc(=O)c3c(O)c(OC)c(OC)c(OC)c3o2)cc1N` displayed an IC50 of 160 nM. This molecule returned an inhibition at 1 µM with KB [6] of 83%. In assay [9], this molecule gave an inhibition of 27%. Further, in the assay on HL-60 [5], the “fold change (FC)” value worked out at 6.
As for `COc1ccc(-c2cc(=O)c3c(O)c(OC)c(OC)c(OC)c3o2)cc1[N+](=O)[O-]`, at 1 µM the inhibition in the assay on KB [6] was 2%.
In turn, `COc1cc(O)c2c(=O)cc(-c3ccc(OC)c(N)c3)oc2c1` returned an inhibition at 1 µM with KB [6] of 30%. In the assay on HL-60 [8], the “fold change (FC)” value was “inactive”.
The matching figures for `COc1ccc(-c2cc(=O)c3c(OC)c(OC)c(OC)c(OC)c3o2)cc1` [TANGERETIN]: 12% and “inactive”.
`COc1ccc(-c2oc3c(OC)c(OC)c(OC)c(O)c3c(=O)c2Br)cc1[N+](=O)[O-]` displayed an inhibition at 1 µM in the assay with KB [6] of 23%.
As for `COc1ccc(-c2cc(=O)c3c(O)c(OC)c(OC)c(OC)c3o2)cc1` [GARDENIN B], in the assay with KB [6], the inhibition at 1 µM came to 28%. Besides, in the assay on HL-60 [8], the “fold change (FC)” value is listed as 3.8.

One may read the IC50 as the point on the concentration scale where inhibition reaches its midpoint. A lower IC50 goes with greater potency. For orientation: inhibition means the drop in the measured response relative to a control, in per cent. Higher therefore signals a response far below the control.
